Source: ChEMBL document CHEMBL2311269, “Identification of benzofuran-3-yl(phenyl)methanones as novel SIRT1 inhibitors: binding mode, inhibitory mechanism and biological action” (Eur J Med Chem, 2013)
Calls of active or inactive are those of the source. No cut-off for these calls is given here.

Experiments:
[1] = biological target: T1, NAD-dependent protein deacetylase sirtuin-1 (Homo sapiens, UniProt Q96EB6); experiment: Inhibition of N-terminal His6-tagged SIRT1 coding region (156-664) (unknown origin) expressed in Escherichia coli BL21(DE3) using 31.25 uM ac-RHKKac-AMC and 750 uM NAD+ as substrate after 45 mins by fluorometric analysis
T1 sequence (Q96EB6 whole entry): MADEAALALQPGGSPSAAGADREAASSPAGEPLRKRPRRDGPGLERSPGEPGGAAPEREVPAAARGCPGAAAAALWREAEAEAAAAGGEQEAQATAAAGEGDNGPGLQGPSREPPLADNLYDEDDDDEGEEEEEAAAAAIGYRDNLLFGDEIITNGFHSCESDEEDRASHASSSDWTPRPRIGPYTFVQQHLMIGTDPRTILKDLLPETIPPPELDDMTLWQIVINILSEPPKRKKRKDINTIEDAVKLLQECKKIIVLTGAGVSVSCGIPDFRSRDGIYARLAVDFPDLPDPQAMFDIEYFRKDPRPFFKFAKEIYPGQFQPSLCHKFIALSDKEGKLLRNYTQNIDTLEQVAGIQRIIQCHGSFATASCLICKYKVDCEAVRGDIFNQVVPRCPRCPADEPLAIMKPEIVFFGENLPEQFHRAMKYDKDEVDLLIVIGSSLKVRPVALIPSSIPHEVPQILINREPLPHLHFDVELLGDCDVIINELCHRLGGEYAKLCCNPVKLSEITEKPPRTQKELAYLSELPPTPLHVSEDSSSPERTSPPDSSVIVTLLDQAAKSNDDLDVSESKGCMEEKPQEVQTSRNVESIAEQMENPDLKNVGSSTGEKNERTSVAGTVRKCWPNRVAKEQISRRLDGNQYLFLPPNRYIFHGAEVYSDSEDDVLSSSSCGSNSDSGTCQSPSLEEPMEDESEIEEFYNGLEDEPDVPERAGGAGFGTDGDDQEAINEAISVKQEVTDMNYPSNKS

[2] = biological target: T2, NAD-dependent protein deacetylase sirtuin-1 (Homo sapiens) (UniProt Q96EB6); experiment: Reversible inhibition of N-terminal His6-tagged SIRT1 coding region (156-664) (unknown origin) expressed in Escherichia coli BL21(DE3) using ac-RHKKac-AMC as substrate incubated at 10-fold IC50 for 30 mins followed by 100-fold dilution measured up to 40 mins by fluorometric analysis
T2 sequence (whole entry): T1 sequence (Q96EB6 whole entry)
Summary of the method: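 Enzyme was preincubated with inhibitor or DMSO at room temperature for 30 min, then rapidly diluted 100-fold into reaction buffer containing NAD+ and ac-RHKK(ac)-AMC. Deacetylated product was monitored over time, and the slope of the inhibitor curve was compared with the DMSO control.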

[3] = biological target: T3, NAD-dependent protein deacetylase sirtuin-1 (Homo sapiens, UniProt Q96EB6, F312L); experiment: Mixed type inhibition of N-terminal His6-tagged SIRT1 F312L mutant (unknown origin) expressed in Escherichia coli BL21(DE3) using NAD+ as substrate by Lineweaver-Burk plot analysis in presence of ac-RHKKac-AMC
T3 sequence (Q96EB6 2-747 F312L limits assumed): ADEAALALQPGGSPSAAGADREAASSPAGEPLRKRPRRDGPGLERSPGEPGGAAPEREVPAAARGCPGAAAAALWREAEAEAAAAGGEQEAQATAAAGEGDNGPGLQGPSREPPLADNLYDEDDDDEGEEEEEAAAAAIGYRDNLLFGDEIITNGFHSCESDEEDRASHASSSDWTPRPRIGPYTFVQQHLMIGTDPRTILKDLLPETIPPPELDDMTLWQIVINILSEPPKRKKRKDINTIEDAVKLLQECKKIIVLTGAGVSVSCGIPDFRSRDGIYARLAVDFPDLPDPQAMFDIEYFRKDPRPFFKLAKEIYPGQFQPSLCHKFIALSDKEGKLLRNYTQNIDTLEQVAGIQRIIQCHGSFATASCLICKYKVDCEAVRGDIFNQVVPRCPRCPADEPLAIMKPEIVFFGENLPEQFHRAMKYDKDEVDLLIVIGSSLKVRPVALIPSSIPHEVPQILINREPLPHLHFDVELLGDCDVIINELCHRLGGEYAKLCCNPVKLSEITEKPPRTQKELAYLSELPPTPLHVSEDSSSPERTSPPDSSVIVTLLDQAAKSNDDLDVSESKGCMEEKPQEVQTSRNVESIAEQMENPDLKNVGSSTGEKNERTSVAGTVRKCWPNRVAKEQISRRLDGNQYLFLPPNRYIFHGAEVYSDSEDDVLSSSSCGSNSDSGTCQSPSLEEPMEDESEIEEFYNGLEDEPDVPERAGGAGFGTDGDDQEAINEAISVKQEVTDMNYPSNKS
Summary of the method: (§1)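 Velocities of each SIRT1 point mutant were measured at varied inhibitor concentrations with NAD+ varied and peptide present. Reciprocal velocities were plotted against 1/[NAD+], the slopes were replotted versus inhibitor concentration, and Ki was taken from the x-intercepts of these secondary plots.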

[4] = biological target: T4, NAD-dependent protein deacetylase sirtuin-1 (Homo sapiens, UniProt Q96EB6, I347A); experiment: Inhibition of N-terminal His6-tagged SIRT1 I347A mutant (unknown origin) expressed in Escherichia coli BL21(DE3) using ac-RHKKac-AMC as substrate after 45 mins by fluorometric analysis
T4 sequence (Q96EB6 2-747 I347A limits assumed): as the sequence (Q96EB6 2-747 F312L limits assumed) above, with L311F, I346A counted along it
Summary of the method: (§2)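 Mutant SIRT1 enzyme levels were set to give the same deacetylase activity as wild type. The AMC-peptide/NAD+ fluorogenic assay ran in Tris pH 8.0 buffer for 45 min at room temperature, followed by nicotinamide stop, trypsin development and a 340/490 nm fluorescence read. IC50 was obtained by curve fitting.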

[5] = biological target: T1, NAD-dependent protein deacetylase sirtuin-1; experiment: Mixed-type inhibition of N-terminal His6-tagged SIRT1 coding region (156-664) (unknown origin) expressed in Escherichia coli BL21(DE3) using NAD+ as substrate by Lineweaver-Burk plot analysis in presence of ac-RHKKac-AMC
Summary of the method: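 With ac-RHKK(ac)-AMC held fixed, NAD+ was varied at several inhibitor concentrations. Fluorogenic deacetylation velocities were analysed by Lineweaver–Burk plots against NAD+ concentration.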

[6] = biological target: T3, NAD-dependent protein deacetylase sirtuin-1; experiment: Inhibition of N-terminal His6-tagged SIRT1 F312L mutant (unknown origin) expressed in Escherichia coli BL21(DE3) using ac-RHKKac-AMC as substrate after 45 mins by fluorometric analysis; summary of the method: as §2
[7] = biological target: T5, NAD-dependent protein deacetylase sirtuin-1 (Homo sapiens, UniProt Q96EB6, F273L); experiment: Inhibition of N-terminal His6-tagged SIRT1 F273L mutant (unknown origin) expressed in Escherichia coli BL21(DE3) using ac-RHKKac-AMC as substrate after 45 mins by fluorometric analysis; summary of the method: as §2
T5 sequence (Q96EB6 2-747 F273L limits assumed): as the sequence (Q96EB6 2-747 F312L limits assumed) above, with F272L, L311F counted along it

[8] = biological target: T4, NAD-dependent protein deacetylase sirtuin-1; experiment: Mixed type inhibition of N-terminal His6-tagged SIRT1 I347A mutant (unknown origin) expressed in Escherichia coli BL21(DE3) using NAD+ as substrate by Lineweaver-Burk plot analysis in presence of ac-RHKKac-AMC; summary of the method: as §1
MCF7 = experiment: Effect on p53 protein level in human MCF7 cells at 1.2 to 100 uM after 6 hrs by Western blot analysis; format: functional, cell-based
Summary of the method: (§3)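 MCF-7 cells grown in DMEM with 10% fetal calf serum were treated with graded inhibitor concentrations. Lysate protein was run on a 9% gel, transferred to nitrocellulose, blocked 1 h at room temperature in 5% milk/TBST, and probed for acetyl-p53 and total p53.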

[9] = biological target: T6, NAD-dependent protein deacetylase sirtuin-1 (Homo sapiens, UniProt Q96EB6, N346A); experiment: Inhibition of N-terminal His6-tagged SIRT1 N346A mutant (unknown origin) expressed in Escherichia coli BL21(DE3) using ac-RHKKac-AMC as substrate after 45 mins by fluorometric analysis; summary of the method: as §2
T6 sequence (Q96EB6 2-747 N346A limits assumed): as the sequence (Q96EB6 2-747 F312L limits assumed) above, with L311F, N345A counted along it

[10] = biological target: T2, NAD-dependent protein deacetylase sirtuin-1 (Homo sapiens); experiment: Noncompetitive inhibition of N-terminal His6-tagged SIRT1 coding region (156-664) (unknown origin) expressed in Escherichia coli BL21(DE3) using ac-RHKKac-AMC as substrate by Lineweaver-Burk plot analysis in presence of NAD+
[11] = biological target: T2, NAD-dependent protein deacetylase sirtuin-1 (Homo sapiens); experiment: Inhibition of N-terminal His6-tagged SIRT1 coding region (156-664) (unknown origin) expressed in Escherichia coli BL21(DE3) using 100 uM ac-RHKKac-AMC and 20 uM NAD+ as substrate after 45 mins by fluorometric analysis
[12] = system: T7, NAD-dependent protein deacetylase sirtuin-3, mitochondrial (Homo sapiens), Q9NTG7 [L195F]; experiment: Inhibition of N-terminal His6-tagged SIRT3 L195F mutant (unknown origin) expressed in Escherichia coli BL21(DE3) using ac-RHKKac-AMC as substrate at 50 to 100 uM after 45 mins by fluorometric analysis
T7 sequence (whole entry): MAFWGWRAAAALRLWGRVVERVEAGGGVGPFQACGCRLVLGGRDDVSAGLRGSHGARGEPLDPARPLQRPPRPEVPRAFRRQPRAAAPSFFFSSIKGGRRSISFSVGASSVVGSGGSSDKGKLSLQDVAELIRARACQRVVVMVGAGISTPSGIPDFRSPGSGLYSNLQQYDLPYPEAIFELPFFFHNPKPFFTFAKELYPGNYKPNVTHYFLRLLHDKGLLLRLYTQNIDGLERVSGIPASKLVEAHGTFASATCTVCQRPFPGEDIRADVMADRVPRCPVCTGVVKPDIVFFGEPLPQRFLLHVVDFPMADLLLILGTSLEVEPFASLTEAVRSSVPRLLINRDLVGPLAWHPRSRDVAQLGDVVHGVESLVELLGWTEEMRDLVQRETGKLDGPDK

[13] = biological target: T6, NAD-dependent protein deacetylase sirtuin-1; experiment: Mixed type inhibition of N-terminal His6-tagged SIRT1 N346A mutant (unknown origin) expressed in Escherichia coli BL21(DE3) using NAD+ as substrate by Lineweaver-Burk plot analysis in presence of ac-RHKKac-AMC; summary of the method: as §1
[14] = biological target: T5, NAD-dependent protein deacetylase sirtuin-1; experiment: Mixed type inhibition of N-terminal His6-tagged SIRT1 F273L mutant (unknown origin) expressed in Escherichia coli BL21(DE3) using NAD+ as substrate by Lineweaver-Burk plot analysis in presence of ac-RHKKac-AMC; summary of the method: as §1
[15] = biological target: T2, NAD-dependent protein deacetylase sirtuin-1 (Homo sapiens); experiment: Inhibition of SIRT1-mediated p53 deacetylation in human MCF7 cells after 6 hrs by Western blot analysis; format: cell-based; summary of the method: as §3

Row | SMILES | IC50 [1] | other results
1 | O=C(c1ccc(Br)cc1)c1coc2c1cc(O)c1ccccc12 | 146 µM | –
2 | COc1ccc(C(=O)c2coc3c2cc(O)c2ccccc23)cc1 | 256 µM | –
3 | O=C(c1cc(O)ccc1O)c1coc2ccc(O)cc12 | 2.8 µM | inhibition [2]: Active; Ki [3]: 254 µM; IC50 [4]: 421 µM; Ki [5]: 0.8 µM; IC50 [6]: 550 µM; IC50 [7]: 491 µM; Ki [8]: 174 µM; Activity (MCF7): inactive; IC50 [9]: 283 µM; inhibition [10]: Active; inhibition [11]: Active; inhibition [12]: Active; Ki [13]: 253 µM; Ki [14]: 219 µM; inhibition [15]: Dose-dependent effect
4 | COc1ccc(OC)c(C(=O)c2coc3cc(Br)c(O)c(Br)c23)c1 | > 300 µM | –
5 | O=C(c1ccc(Br)cc1)c1coc2ccc(O)cc12 | 240 µM | –
6 | COc1ccc(OC)c(C(=O)c2coc3ccc(O)c(CN4CCOCC4)c23)c1 | > 300 µM | –
7 | COc1ccc(O)cc1C(=O)c1coc2ccc(O)cc12 | 41.7 µM | –
8 | O=C(c1ccccc1O)c1coc2ccc(O)cc12 | 71.4 µM | –
9 | COc1ccc(OC)c(C(=O)c2coc3ccc(OC(C)=O)cc23)c1 | > 300 µM | –
10 | O=C(c1ccccc1)c1coc2ccc(O)c(CN3CCOCC3)c12 | > 300 µM | –
11 | Cc1oc2ccc(O)cc2c1C(=O)c1ccc(Br)cc1 | 243 µM | –
12 | COc1ccc(OC)c(C(=O)c2coc3ccc(O)cc23)c1 | > 300 µM | –
13 | CC(=O)Oc1ccc2occ(C(=O)c3ccccc3)c2c1 | > 300 µM | –
14 | Cc1cc2occ(C(=O)c3ccc(Cl)cc3)c2cc1O | 88 µM | –
15 | O=C(c1ccc(OCc2ccccc2)cc1)c1coc2cc(Br)c(O)c(Br)c12 | > 300 µM | –
16 | COc1ccc(O)c(C(=O)c2coc3ccc(O)cc23)c1 | 45.1 µM | –
17 | O=C(c1ccccc1)c1coc2cc(Br)c(O)c(Br)c12 | 198 µM | –
18 | Cc1ccc(C(=O)c2coc3c2cc(O)c2ccccc23)cc1 | > 300 µM | –
19 | O=C(c1ccccc1)c1coc2c1cc(O)c1ccccc12 | > 300 µM | –
20 | COc1cc2c(C(=O)c3ccc(Br)cc3)c(C)oc2c2ccccc12 | > 300 µM | –
21 | O=C(c1cccc(O)c1)c1coc2ccc(O)cc12 | 31.2 µM | –
